From ChEMBL document CHEMBL5108039, “Piperazine tethered bergenin heterocyclic hybrids: design, synthesis, anticancer activity, and molecular docking studies” (RSC Med Chem, 2022)

Experiments:
HCT-15 = test: Cytotoxicity against human HCT-15 cells assessed as cell growth inhibition; assay type: functional, cell-based
How it was run: (§1)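 Compounds were dissolved in sterile DMSO as 10 mg ml−1 stocks and tested for in vitro growth inhibition of human cancer cell lines. Doxorubicin was the standard drug and DMSO (0.01%) the vehicle control. IC50 values are reported as means.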

CAL-27 [1] = test: Cytotoxicity against human CAL-27 cells assessed as cell growth inhibition; assay type: functional, cell-based; how it was run: as §1
SCC-9 [2] = test: Cytotoxicity against human SCC-9 cells assessed as cell growth inhibition; assay type: functional, cell-based; how it was run: as §1
A549 = test: Cytotoxicity against human A549 cells assessed as cell growth inhibition; assay type: functional, cell-based
How it was run: (§2)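 Compounds were dissolved in sterile DMSO as 10 mg ml−1 stocks and tested in vitro for cytotoxicity in a cell-line panel, with DMSO (0.01%) as vehicle control and doxorubicin as standard. Mean IC50 values were reported, and the normal lung epithelial cells were tested up to 100 μM.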

MCF7 = test: Cytotoxicity against human MCF7 cells assessed as cell growth inhibition; assay type: functional, cell-based; how it was run: as §1
[3] = Cytotoxicity against human BEAS-2B cells assessed as cell growth inhibition; assay type: toxicity, cell-based; how it was run: as §2
CAL-27 [4] = test: Cell cycle arrest in human CAL-27 cells assessed as accumulation at G0/G1 phase at 31.5 uM incubated for 24 hrs by flow cytometry (reference value: 77.6 %); assay type: functional
CAL-27 [5] = test: Cell cycle arrest in human CAL-27 cells assessed as accumulation at G0/G1 phase at 63 uM incubated for 24 hrs by flow cytometry (reference value: 77.6 %); assay type: functional
CAL-27 [6] = test: Cell cycle arrest in human CAL-27 cells assessed as accumulation at S phase at 31.5 uM incubated for 24 hrs by flow cytometry (reference value: 3.6 %); assay type: functional
CAL-27 [7] = test: Cell cycle arrest in human CAL-27 cells assessed as accumulation at S phase at 63 uM incubated for 24 hrs by flow cytometry (reference value: 3.6 %); assay type: functional
CAL-27 [8] = test: Cell cycle arrest in human CAL-27 cells assessed as accumulation at G2/M phase at 31.5 uM incubated for 24 hrs by flow cytometry (reference value: 11.9 %); assay type: functional
CAL-27 [9] = test: Cell cycle arrest in human CAL-27 cells assessed as accumulation at G2/M phase at 63 uM incubated for 24 hrs by flow cytometry (reference value: 11.9 %); assay type: functional
SCC-9 [10] = test: Cell cycle arrest in human SCC-9 cells assessed as accumulation at G0/G1 phase at 46 uM incubated for 24 hrs by flow cytometry (reference value: 70.8 %); assay type: functional
SCC-9 [11] = test: Cell cycle arrest in human SCC-9 cells assessed as accumulation at G0/G1 phase at 92 uM incubated for 24 hrs by flow cytometry (reference value: 70.8 %); assay type: functional
SCC-9 [12] = test: Cell cycle arrest in human SCC-9 cells assessed as accumulation at S phase at 46 uM incubated for 24 hrs by flow cytometry (reference value: 14.4 %); assay type: functional
SCC-9 [13] = test: Cell cycle arrest in human SCC-9 cells assessed as accumulation at S phase at 92 uM incubated for 24 hrs by flow cytometry (reference value: 14.4 %); assay type: functional
SCC-9 [14] = test: Cell cycle arrest in human SCC-9 cells assessed as accumulation at G2/M phase at 46 uM incubated for 24 hrs by flow cytometry (reference value: 14.2 %); assay type: functional
SCC-9 [15] = test: Cell cycle arrest in human SCC-9 cells assessed as accumulation at G2/M phase at 92 uM incubated for 24 hrs by flow cytometry (reference value: 14.2 %); assay type: functional
CAL-27 [16] = test: Induction of apoptosis in human CAL-27 cells assessed as live cells at 31.5 uM incubated for 24 hrs by Annexin V-FITC/PI staining based flow cytometric analysis (reference value: 99.8 %); assay type: functional
How it was run: (§3)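 CAL27 cells were treated with vehicle, doxorubicin or test compounds at 10–63 μM, and apoptosis was assessed by annexin V–FITC/PI staining with flow cytometry. Cells were scored as live, early apoptotic, late apoptotic or necrotic. The vehicle was DMSO (0.01%).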

CAL-27 [17] = test: Induction of apoptosis in human CAL-27 cells assessed as early apoptotic cells at 31.5 uM incubated for 24 hrs by Annexin V-FITC/PI staining based flow cytometric analysis (reference value: 0.1 %); assay type: functional; how it was run: as §3
CAL-27 [18] = test: Induction of apoptosis in human CAL-27 cells assessed as late apoptotic cells at 31.5 uM incubated for 24 hrs by Annexin V-FITC/PI staining based flow cytometric analysis (reference value: 0.1 %); assay type: functional; how it was run: as §3
CAL-27 [19] = test: Induction of apoptosis in human CAL-27 cells assessed as necrotic cells at 31.5 uM incubated for 24 hrs by Annexin V-FITC/PI staining based flow cytometric analysis (reference value: 0.0 %); assay type: functional
CAL-27 [20] = test: Induction of apoptosis in human CAL-27 cells assessed as live cells at 63 uM incubated for 24 hrs by Annexin V-FITC/PI staining based flow cytometric analysis (reference value: 99.8 %); assay type: functional; how it was run: as §3
CAL-27 [21] = test: Induction of apoptosis in human CAL-27 cells assessed as early apoptotic cells at 63 uM incubated for 24 hrs by Annexin V-FITC/PI staining based flow cytometric analysis (reference value: 0.1 %); assay type: functional; how it was run: as §3
CAL-27 [22] = test: Induction of apoptosis in human CAL-27 cells assessed as late apoptotic cells at 63 uM incubated for 24 hrs by Annexin V-FITC/PI staining based flow cytometric analysis (reference value: 0.1 %); assay type: functional; how it was run: as §3
CAL-27 [23] = test: Induction of apoptosis in human CAL-27 cells assessed as necrotic cells at 63 uM incubated for 24 hrs by Annexin V-FITC/PI staining based flow cytometric analysis (reference value: 0.0 %); assay type: functional
SCC-9 [24] = test: Induction of apoptosis in human SCC-9 cells assessed as live cells at 46 uM incubated for 24 hrs by Annexin V-FITC/PI staining based flow cytometric analysis (reference value: 95.7 %); assay type: functional
SCC-9 [25] = test: Induction of apoptosis in human SCC-9 cells assessed as early apoptotic cells at 46 uM incubated for 24 hrs by Annexin V-FITC/PI staining based flow cytometric analysis (reference value: 2.8 %); assay type: functional
SCC-9 [26] = test: Induction of apoptosis in human SCC-9 cells assessed as late apoptotic cells at 46 uM incubated for 24 hrs by Annexin V-FITC/PI staining based flow cytometric analysis (reference value: 1.4 %); assay type: functional
SCC-9 [27] = test: Induction of apoptosis in human SCC-9 cells assessed as necrotic cells at 46 uM incubated for 24 hrs by Annexin V-FITC/PI staining based flow cytometric analysis (reference value: 0.1 %); assay type: functional
SCC-9 [28] = test: Induction of apoptosis in human SCC-9 cells assessed as live cells at 92 uM incubated for 24 hrs by Annexin V-FITC/PI staining based flow cytometric analysis (reference value: 95.7 %); assay type: functional
SCC-9 [29] = test: Induction of apoptosis in human SCC-9 cells assessed as early apoptotic cells at 92 uM incubated for 24 hrs by Annexin V-FITC/PI staining based flow cytometric analysis (reference value: 2.8 %); assay type: functional
SCC-9 [30] = test: Induction of apoptosis in human SCC-9 cells assessed as late apoptotic cells at 92 uM incubated for 24 hrs by Annexin V-FITC/PI staining based flow cytometric analysis (reference value: 1.4 %); assay type: functional
SCC-9 [31] = test: Induction of apoptosis in human SCC-9 cells assessed as necrotic cells at 92 uM incubated for 24 hrs by Annexin V-FITC/PI staining based flow cytometric analysis (reference value: 0.1 %); assay type: functional

## COc1c(O)c(CN2CCN(CC(=O)Nc3nc4ccc(C)cc4s3)CC2)c2c(c1O)C1O[C@H](CO)[C@@H](O)[C@H](O)C1OC2=O (some centres undefined)
HCT-15
  IC50: > 100 µM
CAL-27 [1]
  IC50: 63.7 µM
SCC-9 [2]
  IC50: 91.9 µM
A549
  IC50: 90.6 µM
MCF7
  IC50: 74.5 µM
[3]
  IC50: > 100 µM
CAL-27 [4]
  Activity: 85.4%
CAL-27 [5]
  Activity: 82.1%
CAL-27 [6]
  Activity: 3.7%
CAL-27 [7]
  Activity: 3.2%
CAL-27 [8]
  Activity: 11.5%
CAL-27 [9]
  Activity: 15.3%
SCC-9 [10]
  Activity: 76.9%
SCC-9 [11]
  Activity: 85.7%
SCC-9 [12]
  Activity: 11.3%
SCC-9 [13]
  Activity: 4.9%
SCC-9 [14]
  Activity: 11.7%
SCC-9 [15]
  Activity: 9.4%
CAL-27 [16]
  Activity: 89%
CAL-27 [17]
  Activity: 8.3%
CAL-27 [18]
  Activity: 2.6%
CAL-27 [19]
  Activity: 0.4%
CAL-27 [20]
  Activity: 81.1%
CAL-27 [21]
  Activity: 11.7%
CAL-27 [22]
  Activity: 4.2%
CAL-27 [23]
  Activity: 3%
SCC-9 [24]
  Activity: 38.2%
SCC-9 [25]
  Activity: 9.4%
SCC-9 [26]
  Activity: 14.7%
SCC-9 [27]
  Activity: 37.6%
SCC-9 [28]
  Activity: 53.5%
SCC-9 [29]
  Activity: 7.5%
SCC-9 [30]
  Activity: 12%
SCC-9 [31]
  Activity: 27%
